The source of these data is ChEMBL document CHEMBL4270526, “A novel NAE/UAE dual inhibitor LP0040 blocks neddylation and ubiquitination leading to growth inhibition and apoptosis of cancer cells” (Eur J Med Chem, 2018).

A word on the IC50: it is the concentration needed to halve the response being measured. As usually defined, the inhibition is the drop in the measured response relative to a control, in per cent.

SMILES strings stand for the structures. Active and inactive are the calls of the source. The calls are words filed in the database; no cut-off is given here.

One assay deals with BXPC-3. Description: Antiproliferative activity against human BxPC3 cells after 48 hrs by CCK8 assay. The class given is functional, cell-based. To be noted: BXPC-3, 48 h. In short, it runs like this: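 Cells seeded at 6 × 10^3 cells/well and left 12 h at 37 °C, 5% CO2. Medium then replaced with serial compound dilutions, bortezomib as positive control. After 48 h, CCK-8 added for 4 h and absorbance read at 450 nm. Three repeats; IC50 from normalized nonlinear regression of inhibition curves.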

Assay [1] addresses NEDD8 activating enzyme (Homo sapiens) (UniProt Q8TBC4+Q13564). Description: Inhibition of NAE-mediated CRL neddylation in human AGS cells assessed as increase in p27 level up to 10 uM after 24 hrs by Western blot analysis. The class given is cell-based. The essentials: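 AGS cells given 2, 4, 6, 8 or 10 μM compound or 0.1% DMSO for 24 h, washed in ice-cold PBS and lysed in RIPA on ice. Equal protein loads run by SDS-PAGE: non-reducing for NEDD8/SUMO/Ub conjugates, reducing for p27, NRF2, CDT1 and cleaved caspase-3. Blotted to PVDF with primary antibody overnight at 4 °C and HRP secondary, ECL detection, densitometry. Three repeats.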

The target in assay [2] is cAMP-dependent protein kinase catalytic subunit alpha (Homo sapiens) (UniProt P17612). Description: Inhibition of PKAalpha (unknown origin) at 30 uM relative to control.
For assay [3], the target named is Serine/threonine-protein kinase Chk2 (Homo sapiens) (UniProt O96017). Description: Inhibition of CHK2 (unknown origin) at 30 uM relative to control.
Assay [4] deals with Epidermal growth factor receptor (Homo sapiens) (UniProt P00533). Description: Inhibition of EGFR (unknown origin) at 30 uM relative to control.
Assay [5] deals with AGS. Description: Induction of apoptosis in human AGS cells assessed as necrotic cells at 6 uM after 36 hrs by Annexin-V-FITC/propidium iodide staining based flow cytometry (reference value: 1.01%). Format: functional. (Flow cytometry measures light scatter and fluorescence of single cells or particles in a stream.)
Assay [6] concerns AGS. Description: Induction of apoptosis in human AGS cells assessed as live cells at 8 uM after 36 hrs by Annexin-V-FITC/propidium iodide staining based flow cytometry (reference value: 92.84%). The class given is functional.
Assay [7] has as its system AGS. Description: Induction of apoptosis in human AGS cells assessed as necrotic cells at 8 uM after 36 hrs by Annexin-V-FITC/propidium iodide staining based flow cytometry (reference value: 1.01%). The class given is functional.
The test system of assay [8] is AGS. Description: Induction of apoptosis in human AGS cells after 36 hrs by Annexin-V-FITC/propidium iodide staining based flow cytometry. Format: functional, cell-based.
The test system of assay [9] is AGS. Description: Synergistic antiproliferative activity against human AGS cells assessed as combination index constant at 1 uM after 48 hrs in presence of 7.5 nM BTZ by CCK8 assay. Format: functional. In short, it runs like this: (§1)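 AGS cells at 6×10^3/well attached for 12 h, then exposed for 48 h to compound, bortezomib, or both at set concentrations. CCK-8 added for 4 h, then OD read at 450 nm. Inhibition rates E used for q = E(combo)/(E1+E2−E1×E2). Triplicate experiments.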
On the technique in general: Tetrazolium dyes change colour on reduction, which living cells bring about.

In assay [10] the test system is AGS. Description: Synergistic antiproliferative activity against human AGS cells assessed as combination index constant at 1.25 uM after 48 hrs in presence of 10 nM BTZ by CCK8 assay. Format: functional. In short, it runs like this:
as §1

Serine/threonine-protein kinase Chk2 (Homo sapiens), sequence (O96017 whole entry): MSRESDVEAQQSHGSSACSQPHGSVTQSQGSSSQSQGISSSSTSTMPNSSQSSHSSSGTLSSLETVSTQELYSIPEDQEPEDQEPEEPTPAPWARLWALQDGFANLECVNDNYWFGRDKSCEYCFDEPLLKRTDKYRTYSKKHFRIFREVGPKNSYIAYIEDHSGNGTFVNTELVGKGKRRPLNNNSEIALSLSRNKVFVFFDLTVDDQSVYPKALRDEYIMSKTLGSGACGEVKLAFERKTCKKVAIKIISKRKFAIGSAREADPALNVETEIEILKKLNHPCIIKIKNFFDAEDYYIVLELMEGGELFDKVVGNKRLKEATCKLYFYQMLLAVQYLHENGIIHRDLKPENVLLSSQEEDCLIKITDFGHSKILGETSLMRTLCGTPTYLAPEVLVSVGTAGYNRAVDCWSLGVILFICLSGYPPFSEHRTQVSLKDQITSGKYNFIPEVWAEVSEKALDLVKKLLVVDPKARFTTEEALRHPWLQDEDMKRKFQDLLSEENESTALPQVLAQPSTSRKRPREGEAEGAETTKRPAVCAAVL
Epidermal growth factor receptor (Homo sapiens), sequence (P00533 whole entry): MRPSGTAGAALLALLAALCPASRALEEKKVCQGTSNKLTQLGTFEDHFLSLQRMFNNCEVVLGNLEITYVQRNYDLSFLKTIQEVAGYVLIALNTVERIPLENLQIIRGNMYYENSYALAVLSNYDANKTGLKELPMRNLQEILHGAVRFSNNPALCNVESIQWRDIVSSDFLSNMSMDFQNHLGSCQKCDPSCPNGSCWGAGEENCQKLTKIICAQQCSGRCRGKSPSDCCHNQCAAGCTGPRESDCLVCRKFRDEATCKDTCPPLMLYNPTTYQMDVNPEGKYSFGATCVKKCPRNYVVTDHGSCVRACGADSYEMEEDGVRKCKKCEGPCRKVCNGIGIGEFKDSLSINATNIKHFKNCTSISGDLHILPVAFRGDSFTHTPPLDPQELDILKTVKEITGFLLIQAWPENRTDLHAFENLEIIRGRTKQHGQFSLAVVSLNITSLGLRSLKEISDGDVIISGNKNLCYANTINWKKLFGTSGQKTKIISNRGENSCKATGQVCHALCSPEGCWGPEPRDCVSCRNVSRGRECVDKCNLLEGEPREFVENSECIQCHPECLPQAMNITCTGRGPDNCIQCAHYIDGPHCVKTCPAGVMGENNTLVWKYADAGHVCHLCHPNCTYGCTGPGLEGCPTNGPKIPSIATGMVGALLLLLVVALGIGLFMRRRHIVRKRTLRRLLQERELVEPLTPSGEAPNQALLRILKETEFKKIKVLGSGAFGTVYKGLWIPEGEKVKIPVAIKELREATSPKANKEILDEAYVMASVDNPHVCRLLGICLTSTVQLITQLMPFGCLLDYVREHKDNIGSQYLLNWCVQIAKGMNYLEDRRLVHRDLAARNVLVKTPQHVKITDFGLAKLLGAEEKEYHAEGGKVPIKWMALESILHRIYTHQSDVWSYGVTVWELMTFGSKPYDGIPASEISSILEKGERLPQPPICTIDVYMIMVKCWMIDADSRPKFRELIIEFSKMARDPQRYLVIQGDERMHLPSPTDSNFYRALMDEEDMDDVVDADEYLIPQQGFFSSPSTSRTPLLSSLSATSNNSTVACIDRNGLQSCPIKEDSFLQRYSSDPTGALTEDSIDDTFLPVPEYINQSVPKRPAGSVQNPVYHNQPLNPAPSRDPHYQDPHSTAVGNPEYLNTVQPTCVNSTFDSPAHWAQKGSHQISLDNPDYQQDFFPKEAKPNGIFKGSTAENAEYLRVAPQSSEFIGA

As for `O=c1cc(-c2ccc(-c3ccccc3)cc2)c2ccc(N3CCC(NCCc4ccccc4)CC3)cc2o1`, in the assay with BXPC-3, the IC50 was found to be 2.8 µM. Moreover, the inhibition entry in assay [1] is “Active”. The inhibition in assay [2] was found to be 5.17%; in assay [3], 9.44%; in assay [4], 2.77%. Besides, the Activity was 3.33% in the assay on AGS [5], 9.88% in the assay on AGS [6], 4.71% in the assay with AGS [7] and “Dose-dependent effect” in the assay with AGS [8]. In addition, the CI in the assay on AGS [9] is on record as 1.13; with AGS [10], 1.75.
